ChEMBL document CHEMBL3259627, “Allosteric inhibition of human factor XIa: discovery of monosulfated benzofurans as a class of promising inhibitors” (J Med Chem, 2014)
The source made the active and inactive calls. The rule behind the calls is not given here.

Experiments:
Coagulation factor XI [1] = molecular target: T1, Coagulation factor XI (Homo sapiens, UniProt P03951); assay: Activation of full-length human factor-11a-mediated S-2366 hydrolysis at 300 uM preincubated for 10 mins followed by substrate addition by spectrophotometric analysis relative to control; parameters: scale not given: the % may be the effect or the level left
Procedure, shortened: (§1)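 Single-point screen: inhibitor (300 μM final) incubated with fXIa (0.765 nM final) in 0.05 M Tris-HCl pH 7.4, 0.15 M NaCl, 0.1% PEG8000, 0.02% Tween80, 10 min at 37 °C. S-2366 then added (330 μM final) and the initial rate taken from A405 rise (<10% conversion). Residual activity (%) is the rate ratio with versus without inhibitor. At least duplicate; mean ± SD.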

Coagulation factor XI [2] = molecular target: T1, Coagulation factor XI; assay: Inhibition of full-length human factor-11a-mediated S-2366 hydrolysis preincubated for 10 mins followed by substrate addition by spectrophotometric analysis
Procedure, shortened: (§2)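 Dose-response run in the same Tris pH 7.4 buffer with NaCl, PEG8000 and Tween80. Serial 2/3 or 5/6 inhibitor dilutions were preincubated 10 min at 37 °C with fXIa (0.765 nM final). S-2366 was then added (330 μM final) and the initial A405 rate read. Residual activity versus log[I] was fitted to a logistic equation for IC50, Hill slope, YM and Y0. At least two measurements; ± SD.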

Coagulation factor XI [3] = molecular target: T1, Coagulation factor XI; assay: Inhibition of full-length human factor-11a-mediated S-2366 hydrolysis assessed as reduction in residual activity at 300 uM preincubated for 10 mins followed by substrate addition by spectrophotometric analysis relative to control; procedure, shortened: as §1
Coagulation factor XI [4] = molecular target: T1, Coagulation factor XI; assay: Inhibition of full-length human factor-11a-mediated S-2366 hydrolysis preincubated for 10 mins followed by substrate addition by spectrophotometric analysis relative to control; procedure, shortened: as §2
Coagulation factor XI [5] = molecular target: T1, Coagulation factor XI
Coagulation factor XI [6] = molecular target: T1, Coagulation factor XI; assay: Inhibition of human factor-11a catalytic domain-mediated S-2366 hydrolysis preincubated for 10 mins followed by substrate addition by spectrophotometric analysis
Procedure, shortened: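 Recombinant fXIa catalytic domain (0.765 nM final) in 0.05 M Tris-HCl pH 7.4, 0.15 M NaCl, 0.1% PEG8000, 0.02% Tween80. Incubated 10 min at 37 °C with serial inhibitor dilutions (2/3 or 5/6 decrements), then S-2366 added to 330 μM final. Initial A405 rate gives residual activity; IC50 from logistic fit versus log[I]; at least two measurements.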

Coagulation factor XI [7] = molecular target: T1, Coagulation factor XI; assay: Binding affinity to fluorescein-EGR-labeled human factor-11a by fluorescence spectroscopic analysis
Procedure, shortened: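 fXIa active-site labeled with fluorescein-EGR (74 nM) in Tris pH 7.4 buffer without Tween80 at 37 °C. Excitation at 480 nm, emission recorded at 522 nm during ligand titration. ΔF/F0 versus ligand concentration was fitted to a quadratic binding equation to give the dissociation constant.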

Coagulation factor XI [8] = molecular target: T1, Coagulation factor XI; assay: Inhibition of full-length human factor-11a-mediated S-2366 hydrolysis at 300 uM preincubated for 10 mins followed by substrate addition by spectrophotometric analysis relative to control; procedure, shortened: as §1

T1 sequence (P03951 19-387 limits assumed): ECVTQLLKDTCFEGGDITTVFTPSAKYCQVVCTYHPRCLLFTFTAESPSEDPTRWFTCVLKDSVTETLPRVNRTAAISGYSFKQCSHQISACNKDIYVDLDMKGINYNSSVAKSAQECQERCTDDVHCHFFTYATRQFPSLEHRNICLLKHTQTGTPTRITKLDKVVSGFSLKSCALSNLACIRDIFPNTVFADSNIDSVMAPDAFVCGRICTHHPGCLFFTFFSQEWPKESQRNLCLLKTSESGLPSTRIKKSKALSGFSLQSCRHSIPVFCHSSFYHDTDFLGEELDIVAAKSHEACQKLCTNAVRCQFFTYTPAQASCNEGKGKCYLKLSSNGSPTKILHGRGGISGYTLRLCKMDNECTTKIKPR
T1 sequence (P03951 388-625 limits assumed): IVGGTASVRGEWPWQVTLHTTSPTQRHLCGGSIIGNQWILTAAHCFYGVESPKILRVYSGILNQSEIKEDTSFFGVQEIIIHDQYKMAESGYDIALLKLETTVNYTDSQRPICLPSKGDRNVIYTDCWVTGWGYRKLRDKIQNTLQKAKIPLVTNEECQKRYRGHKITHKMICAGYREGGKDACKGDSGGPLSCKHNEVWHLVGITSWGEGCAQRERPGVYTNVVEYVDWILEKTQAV

SMILES	IC50 (Coagulation factor XI [2])	Activity (Coagulation factor XI [3])	Efficacy (Coagulation factor XI [4])	other results
CCOC(=O)C1Cc2cc(OS(=O)(=O)O)c(OS(=O)(=O)O)cc2CN1C(=O)c1ccc(OS(=O)(=O)O)c(OS(=O)(=O)O)c1 (stereo unspecified)	–	–	–	Activity (Coagulation factor XI [1]): 20%
O=C(c1cc(OS(=O)(=O)O)c(OS(=O)(=O)O)c(OS(=O)(=O)O)c1)N1CCc2cc(OS(=O)(=O)O)c(OS(=O)(=O)O)cc2C1	–	–	–	Activity (Coagulation factor XI [1]): 20%
O=C(O)C1Cc2cc(OS(=O)(=O)O)c(OS(=O)(=O)O)cc2CN1C(=O)c1cc(OS(=O)(=O)O)c(OS(=O)(=O)O)c(OS(=O)(=O)O)c1 (stereo unspecified)	–	–	–	Activity (Coagulation factor XI [1]): 20%
CCOC(=O)c1c(C)oc2cc(OC)c(OCc3oc4cc(OC)c(OCc5oc6cc(OC)c(OS(=O)(=O)O)cc6c5C(=O)OC)cc4c3C(=O)OCC)cc12	14.9 µM	> 50%	100%	–
CCOC(=O)c1c(C)oc2cc(OC)c(OCc3oc4cc(OC)c(OCc5oc6cc(OC(C)C)c(OS(=O)(=O)O)cc6c5C(=O)OCC)cc4c3C(=O)OCC)cc12	47.2 µM	> 50%	100%	–
O=C(c1cc(OS(=O)(=O)O)cc(OS(=O)(=O)O)c1)N1CCc2cc(OS(=O)(=O)O)c(OS(=O)(=O)O)cc2C1	–	–	–	Activity (Coagulation factor XI [1]): 20%
C=CCOC(=O)c1c(C)oc2cc(OC)c(OCc3oc4cc(OC)c(OCc5oc6cc(OC)c(OS(=O)(=O)O)cc6c5C(=O)OCC)cc4c3C(=O)OCC)cc12	29.9 µM	> 50%	100%	–
CCOC(=O)c1c(C)oc2cc(OC)c(OCc3oc4cc(OC)c(OCc5oc6cc(OC)c(OS(=O)(=O)O)cc6c5C(=O)OCC)cc4c3C(=O)OCC)cc12	6.4 µM	> 50%	100%	–
CCOC(=O)c1c(C)oc2cc(OC)c(OCc3oc4cc(OC)c(OCc5oc6cc(OCC)c(OS(=O)(=O)O)cc6c5C(=O)OCC)cc4c3C(=O)OCC)cc12	0.82 µM	> 50%	100%	KSV (Coagulation factor XI [5]): 2.3; IC50 (Coagulation factor XI [6]): 49 µM; Kd (Coagulation factor XI [7]): 1.2 µM
CCOC(=O)c1c(C)oc2cc(OCc3oc4cc(OC)c(OS(=O)(=O)O)cc4c3C(=O)OCC)c(OC)cc12	–	–	–	inhibition (Coagulation factor XI [8]): inactive
CCOC(=O)c1c(C)oc2cc(OC)c(OCc3oc4cc(OC)c(OCc5oc6cc(OS(=O)(=O)O)c(OC)cc6c5C(=O)OCC)cc4c3C(=O)OCC)cc12	–	–	–	inhibition (Coagulation factor XI [8]): inactive
CCOC(=O)c1c(C)oc2cc(OC)c(OCc3oc4cc(OCC)c(OS(=O)(=O)O)cc4c3C(=O)OCC)cc12	7.5 µM	> 50%	100%	Kd (Coagulation factor XI [7]): 4.5 µM

Now from value to molecule, other results behind:

IC50 (Coagulation factor XI [2])	Activity (Coagulation factor XI [3])	Efficacy (Coagulation factor XI [4])	SMILES	other results
99 µM	> 50%	100%	CCOC(=O)c1c(C)oc2cc(OC)c(OCc3oc4cc(OC)c(OCc5oc6cc(OC)c(OCc7oc8cc(OC)c(OS(=O)(=O)O)cc8c7C(=O)OCC)cc6c5C(=O)OCC)cc4c3C(=O)OCC)cc12	–
122 µM	> 50%	100%	O=C(Nc1ccc(OS(=O)(=O)O)cc1)c1cccc(N2C(=O)c3ccc(C(=O)Nc4ccc(OS(=O)(=O)O)cc4)cc3C2=O)c1	–
9.7 µM	> 50%	100%	COC(=O)c1c(C)oc2cc(OC)c(OCc3oc4cc(OC)c(OS(=O)(=O)O)cc4c3C(=O)OC)cc12	–
29.9 µM	> 50%	100%	CCOC(=O)c1c(COc2cc3c(C(=O)O)c(C)oc3cc2OC)oc2cc(OC)c(OCc3oc4cc(OC)c(OS(=O)(=O)O)cc4c3C(=O)OCC)cc12	–
384 µM	–	100%	CCOC(=O)c1c(COc2cc3c(C(=O)OCC)c(COc4cc5c(C(=O)O)c(C)oc5cc4OC)oc3cc2OC)oc2cc(OC)c(O)cc12	inhibition (Coagulation factor XI [8]): 50%
109 µM	> 50%	100%	N#Cc1c(SCC(=O)c2cccc(OS(=O)(=O)O)c2OS(=O)(=O)O)nc([N+](=O)[O-])c(C#N)c1-c1ccc(Oc2ccccc2)cc1	–
